The source made the active and inactive calls. No cut-off for these calls is given here.
Assays:
[1] = biological target: T1, Peroxisome proliferator-activated receptor delta (Homo sapiens) (UniProt Q03181); assay: (§1) Agonist activity on Gal4 chimeric human Peroxisome proliferator activated receptor delta expressed in CHO-K1 cells; assay type: functional, cell-based
T1 sequence (whole entry): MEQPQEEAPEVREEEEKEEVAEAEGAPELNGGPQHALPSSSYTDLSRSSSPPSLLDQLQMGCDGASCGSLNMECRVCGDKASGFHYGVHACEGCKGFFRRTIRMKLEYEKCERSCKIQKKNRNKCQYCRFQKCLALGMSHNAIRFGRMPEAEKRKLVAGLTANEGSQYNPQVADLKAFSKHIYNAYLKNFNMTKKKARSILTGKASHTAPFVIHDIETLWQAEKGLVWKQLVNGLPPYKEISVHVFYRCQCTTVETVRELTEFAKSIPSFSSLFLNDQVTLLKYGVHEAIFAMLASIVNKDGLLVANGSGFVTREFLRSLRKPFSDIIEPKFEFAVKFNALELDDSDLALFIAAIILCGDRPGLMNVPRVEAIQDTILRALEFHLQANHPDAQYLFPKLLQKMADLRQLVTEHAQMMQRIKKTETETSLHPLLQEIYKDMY
How it was run: (§2)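 GAL4–human PPAR LBD chimera, reporter assay in CHO-K1 cells. Cells seeded at 5 × 10⁴/well in Ham's F12 with 10% FCS for 24 h at 37 °C. Cotransfected for 2 h (lipofectamine) per well with 40 ng GAL4/PPAR LBD, 400 ng pFR-Luc and 5 ng pRL-TK. Compounds applied for 20 h at 37 °C, then luciferase read from cell lysates. EC50 is 50% of maximal reporter activity, from curve fit, n = 3.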

[2] = biological target: T2, Peroxisome proliferator-activated receptor alpha (Homo sapiens, UniProt Q07869); assay type: functional, cell-based
T2 sequence (Q07869 whole entry): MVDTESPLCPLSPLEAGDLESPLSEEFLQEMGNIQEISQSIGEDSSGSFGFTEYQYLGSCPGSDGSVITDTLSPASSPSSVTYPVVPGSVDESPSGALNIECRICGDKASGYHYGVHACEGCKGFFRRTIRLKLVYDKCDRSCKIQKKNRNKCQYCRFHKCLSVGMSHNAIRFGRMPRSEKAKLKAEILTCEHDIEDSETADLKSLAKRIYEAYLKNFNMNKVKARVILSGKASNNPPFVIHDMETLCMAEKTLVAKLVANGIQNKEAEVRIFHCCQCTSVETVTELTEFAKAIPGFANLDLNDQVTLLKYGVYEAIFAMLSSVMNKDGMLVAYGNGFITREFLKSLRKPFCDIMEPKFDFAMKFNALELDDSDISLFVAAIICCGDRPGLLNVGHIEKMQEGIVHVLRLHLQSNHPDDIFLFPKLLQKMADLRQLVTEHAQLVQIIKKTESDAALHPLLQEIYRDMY

[3] = biological target: T3, Peroxisome proliferator-activated receptor delta (Homo sapiens, UniProt Q03181); assay: as §1; assay type: functional, cell-based
T3 sequence (Q03181 whole entry): T1 sequence (whole entry)

[4] = biological target: T4, Peroxisome proliferator-activated receptor gamma (Homo sapiens, UniProt P37231)
T4 sequence (P37231 whole entry): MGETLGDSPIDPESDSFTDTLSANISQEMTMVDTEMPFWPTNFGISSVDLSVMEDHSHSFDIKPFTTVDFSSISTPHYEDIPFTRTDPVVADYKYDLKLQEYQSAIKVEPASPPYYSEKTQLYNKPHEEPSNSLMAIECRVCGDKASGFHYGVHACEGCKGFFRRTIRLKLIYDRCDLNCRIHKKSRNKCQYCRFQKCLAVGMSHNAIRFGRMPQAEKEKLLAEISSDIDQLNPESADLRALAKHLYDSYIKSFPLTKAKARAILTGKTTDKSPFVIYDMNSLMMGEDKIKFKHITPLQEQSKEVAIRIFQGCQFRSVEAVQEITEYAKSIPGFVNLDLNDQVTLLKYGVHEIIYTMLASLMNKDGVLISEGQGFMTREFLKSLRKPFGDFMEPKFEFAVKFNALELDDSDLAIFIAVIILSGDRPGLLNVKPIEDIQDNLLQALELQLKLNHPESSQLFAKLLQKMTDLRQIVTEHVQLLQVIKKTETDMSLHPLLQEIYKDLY

[5] = biological target: T5, Peroxisome proliferator-activated receptor gamma (Homo sapiens) (UniProt P37231); assay: In vitro effective concentration for agonist activity on human Peroxisome proliferator activated receptor gamma-Gal4 chimeric receptor in transfected CHO-K1 cells at 10 uM; assay type: functional, cell-based
T5 sequence (whole entry): T4 sequence (P37231 whole entry)

[6] = biological target: T1, Peroxisome proliferator-activated receptor delta (Homo sapiens); assay: In vitro effective concentration for agonist activity on human Peroxisome proliferator activated receptor delta-GAL4 chimeric receptor in transfected CHO-K1 cells; inactive; assay type: functional, cell-based; how it was run: as §2
[7] = biological target: T6, Peroxisome proliferator-activated receptor alpha (Homo sapiens) (UniProt Q07869); assay: Agonist activity on Gal4 chimeric human Peroxisome proliferator activated receptor alpha expressed in CHO-K1 cells; assay type: functional, cell-based; how it was run: as §2
T6 sequence (whole entry): T2 sequence (Q07869 whole entry)

[8] = biological target: T1, Peroxisome proliferator-activated receptor delta (Homo sapiens); assay: In vitro effective concentration for agonist activity on human Peroxisome proliferator activated receptor delta-GAL4 chimeric receptor in transfected CHO-K1 cells at 10 uM; inactive; assay type: functional, cell-based
[9] = biological target: T1, Peroxisome proliferator-activated receptor delta (Homo sapiens); assay: In vitro In vitro effective concentration for agonist activity on human Peroxisome proliferator activated receptor delta-GAL4 chimeric receptor in transfected CHO-K1 cells at 10 uM; inactive; assay type: functional, cell-based
Rattus norvegicus [10] = assay: In vivo percent reduction on TG of the rat at 30 mg/kg after 5 days; assay type: functional
How it was run: (§3)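 Male Sprague-Dawley rats, 11 weeks old, fed standard chow and water ad libitum. Drug or vehicle suspended in 0.5% w/v arabic gum and given orally once daily at 0.3, 3 or 30 mg/kg; duration is 4 days in the methods and 5 days in the table. Plasma taken in the fed state. TG, FFA and total cholesterol measured enzymatically. HDL obtained by precipitation; LDL+VLDL = total minus HDL cholesterol. Values are mean percent reduction, N = 5 or 6.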

Rattus norvegicus [11] = assay: In vivo percent reduction on LDL+VLDL of the rat at 30 mg/kg after 5 days; assay type: functional; how it was run: as §3
Rattus norvegicus [12] = assay: In vivo percent reduction on total cholesterol of the rat at 30 mg/kg after 5 days; assay type: functional; how it was run: as §3
Rattus norvegicus [13] = assay: In vivo percent reduction on FFA of the rat at 30 mg/kg after 5 days; assay type: functional; how it was run: as §3
[14] = biological target: T1, Peroxisome proliferator-activated receptor delta (Homo sapiens); assay: In vitro effective concentration for agonist activity on human Peroxisome proliferator activated receptor delta-GAL4 chimeric receptor in transfected CHO-K1 cells at 10 uM; inactive

SMILES	IA [1]	EC50 [2]	IA [5]	other results
COc1ccc(CCCC(=O)O)cc1C(=O)NCc1ccc(C(F)(F)F)cc1	inactive	–	–	–
CCSC(Cc1ccc(OC)c(C(=O)NCc2ccc(C(F)(F)F)cc2)c1)C(=O)O (centres undefined)	–	1.6 µM	–	EC50 [3]: 3 µM; EC50 [4]: 2.8 µM
COc1ccc(CC(C(=O)O)C(C)C)cc1C(=O)NCc1ccc(C(F)(F)F)cc1 (centres undefined)	inactive	–	inactive	–
CCC(Cc1ccc(OC)c(C(=O)NCc2ccc(Oc3ccccc3)cc2)c1)C(=O)O (centres undefined)	–	0.09 µM	–	EC50 [3]: 3 µM; EC50 [4]: 2.4 µM
CCC(Cc1ccc(OC)c(OCCc2ccc(C(F)(F)F)cc2)c1)C(=O)O (centres undefined)	–	–	inactive	–
CCC(Cc1ccc(OC)c(C(=O)NCc2ccc(Cl)cc2)c1)C(=O)O (centres undefined)	–	3 µM	inactive	IA [6]: inactive
CCCCC(Cc1ccc(OC)c(C(=O)NCc2ccc(C(F)(F)F)cc2)c1)C(=O)O (centres undefined)	–	–	–	IA [6]: inactive
CCC(Cc1ccc(OC)c(NC(=O)Nc2ccc(C(F)(F)F)cc2)c1)C(=O)O (centres undefined)	inactive	–	inactive	IA [7]: inactive
CCC(Cc1ccc(OC)c(NC(=O)Cc2ccc(C(F)(F)F)cc2)c1)C(=O)O (centres undefined)	inactive	–	inactive	–
CCC(Cc1ccc(OC)c(CC(=O)Nc2ccc(C(F)(F)F)cc2)c1)C(=O)O (centres undefined)	inactive	–	inactive	–
CCC(Cc1ccc(OC)c(C(=O)Nc2ccc(C(F)(F)F)cc2)c1)C(=O)O (centres undefined)	inactive	–	inactive	–
CCC(Cc1ccc(OC)c(CNCc2ccc(C(F)(F)F)cc2)c1)C(=O)O (centres undefined)	–	–	inactive	–
CCC(Cc1ccc(OC)c(C(=O)NCc2ccc(OC)cc2)c1)C(=O)O (centres undefined)	–	1.2 µM	inactive	EC50 [3]: 6.6 µM
CCC(Cc1ccc(OC)c(C(=O)NCc2ccc(OCCc3ccccc3)cc2)c1)C(=O)O (centres undefined)	inactive	2.7 µM	–	EC50 [4]: 3 µM
COc1ccc(CC(Sc2ccccc2)C(=O)O)cc1C(=O)NCc1ccc(C(F)(F)F)cc1 (centres undefined)	inactive	–	inactive	IA [7]: inactive
CCC(Cc1ccc(OC)c(C(=O)NCc2cccc(Oc3ccccc3)c2)c1)C(=O)O (centres undefined)	inactive	0.4 µM	–	EC50 [4]: 6.2 µM
CCC(Cc1ccc(OC)c(C(=O)NCc2cccc(OC)c2)c1)C(=O)O (centres undefined)	inactive	3.1 µM	–	–
CCC(Cc1ccc(OC)c(C(=O)NCc2cccc(C(F)(F)F)c2)c1)C(=O)O (centres undefined)	–	1.8 µM	inactive	IA [8]: inactive
CCC(Cc1ccc(OC)c(CCCc2ccc(C(F)(F)F)cc2)c1)C(=O)O (centres undefined)	–	–	inactive	–
COc1ccc(CC(OC)C(=O)O)cc1C(=O)NCc1ccc(C(F)(F)F)cc1 (centres undefined)	inactive	–	inactive	–
CCC(Cc1ccc(OC)c(C(=O)NCc2ccccc2Oc2ccccc2)c1)C(=O)O (centres undefined)	inactive	–	inactive	IA [7]: inactive
CCC(Cc1ccc(OC)c(C(=O)NCc2ccc(OCc3ccccc3)cc2)c1)C(=O)O (centres undefined)	inactive	1.5 µM	inactive	–

SMILES	IA [1]	EC50 [2]	IA [5]	other results
COc1ccc(CC(=O)O)cc1C(=O)NCc1ccc(C(F)(F)F)cc1	–	–	inactive	IA [7]: inactive; IA [9]: inactive
CCC(Cc1ccc(OC)c(C(=O)NCc2ccccc2)c1)C(=O)O (centres undefined)	–	2.3 µM	–	IA [8]: inactive; EC50 [4]: 10 µM
COc1ccc(C(=O)O)cc1C(=O)NCc1ccc(C(F)(F)F)cc1	inactive	–	inactive	IA [7]: inactive
CCC(Cc1ccc(OC)c(CNC(=O)c2ccc(C(F)(F)F)cc2)c1)C(=O)O (centres undefined)	–	–	–	EC50 [4]: > 10 µM
COc1ccc(CC(Oc2ccccc2)C(=O)O)cc1C(=O)NCc1ccc(C(F)(F)F)cc1 (centres undefined)	inactive	–	inactive	IA [7]: inactive
COc1ccc(CC(C)(C)C(=O)O)cc1C(=O)NCc1ccc(C(F)(F)F)cc1	inactive	–	inactive	–
CCC(Cc1ccc(OC)c(C(=O)NCc2ccccc2OC)c1)C(=O)O (centres undefined)	inactive	9.4 µM	inactive	–
COc1ccc(CC(C)C(=O)O)cc1C(=O)NCc1ccc(C(F)(F)F)cc1 (centres undefined)	–	–	inactive	–
COc1ccc(CC(C(=O)O)c2ccccc2)cc1C(=O)NCc1ccc(C(F)(F)F)cc1 (centres undefined)	inactive	–	inactive	IA [7]: inactive
CCC(Cc1ccc(OC)c(C(=O)N(C)Cc2ccc(C(F)(F)F)cc2)c1)C(=O)O (centres undefined)	inactive	–	inactive	IA [7]: inactive
CCCC(Cc1ccc(OC)c(C(=O)NCc2ccc(C(F)(F)F)cc2)c1)C(=O)O (centres undefined)	–	–	inactive	–
CCC(Cc1ccc(OC)c(C(=O)NCc2ccc(-c3ccccc3)cc2)c1)C(=O)O (centres undefined)	inactive	–	–	EC50 [4]: 4 µM
CCC(Cc1ccc(OC)c(C(=O)CCc2ccc(C(F)(F)F)cc2)c1)C(=O)O (centres undefined)	–	–	–	IA [8]: inactive
COc1ccc(CC(SCc2ccccc2)C(=O)O)cc1C(=O)NCc1ccc(C(F)(F)F)cc1 (centres undefined)	inactive	–	inactive	IA [7]: inactive
CCC(CC)(Cc1ccc(OC)c(C(=O)NCc2ccc(C(F)(F)F)cc2)c1)C(=O)O	inactive	–	inactive	–
CC(C)(Oc1ccc(CCNC(=O)c2ccc(Cl)cc2)cc1)C(=O)O [BEZAFIBRATE]	–	–	–	Reduction (Rattus norvegicus [10]): 41%; Reduction (Rattus norvegicus [11]): 22%; Reduction (Rattus norvegicus [12]): 27%; EC50 [3]: > 143 µM; Reduction (Rattus norvegicus [13]): 46%
COc1ccc(CC2SC(=O)NC2=O)cc1C(=O)NCc1ccc(C(F)(F)F)cc1 (centres undefined)	–	–	–	IA [14]: inactive
CCC(Cc1ccc(OC)c(C(=O)NCCc2ccc(C(F)(F)F)cc2)c1)C(=O)O (centres undefined)	–	–	inactive	–
COc1ccc(CCC(=O)O)cc1C(=O)NCc1ccc(C(F)(F)F)cc1	inactive	–	inactive	–
CCC(Cc1ccc(OC)c(C(=O)NCc2ccc(OC(F)(F)F)cc2)c1)C(=O)O (centres undefined)	–	0.043 µM	inactive	EC50 [3]: 0.9 µM
CCC(Cc1ccc(OC)c(C(=O)NCc2ccc(CCc3ccccc3)cc2)c1)C(=O)O (centres undefined)	inactive	5.6 µM	–	EC50 [4]: 5.4 µM
